ChEMBL document CHEMBL4422685, “Design, synthesis and evaluation of a series of 5-methoxy-2,3-naphthalimide derivatives as AcrB inhibitors for the reversal of bacterial resistance” (Bioorg Med Chem Lett, 2019)
Calls of active or inactive are those of the source. The calls are words filed in the database; no cut-off is given here.

Assays:
[1] = biological target: T1, Multidrug efflux pump subunit AcrB (Escherichia coli (strain K12)) (UniProt P31224); assay: Inhibition of AcrB in wild-type drug-resistant Escherichia coli […] assessed as potentiation of levofloxacin-induced antimicrobial activity by measuring levofloxacin MIC at 8 ug/ml by checkerboard titration method (reference value: 0.063 ug/ml)
T1 sequence (whole entry): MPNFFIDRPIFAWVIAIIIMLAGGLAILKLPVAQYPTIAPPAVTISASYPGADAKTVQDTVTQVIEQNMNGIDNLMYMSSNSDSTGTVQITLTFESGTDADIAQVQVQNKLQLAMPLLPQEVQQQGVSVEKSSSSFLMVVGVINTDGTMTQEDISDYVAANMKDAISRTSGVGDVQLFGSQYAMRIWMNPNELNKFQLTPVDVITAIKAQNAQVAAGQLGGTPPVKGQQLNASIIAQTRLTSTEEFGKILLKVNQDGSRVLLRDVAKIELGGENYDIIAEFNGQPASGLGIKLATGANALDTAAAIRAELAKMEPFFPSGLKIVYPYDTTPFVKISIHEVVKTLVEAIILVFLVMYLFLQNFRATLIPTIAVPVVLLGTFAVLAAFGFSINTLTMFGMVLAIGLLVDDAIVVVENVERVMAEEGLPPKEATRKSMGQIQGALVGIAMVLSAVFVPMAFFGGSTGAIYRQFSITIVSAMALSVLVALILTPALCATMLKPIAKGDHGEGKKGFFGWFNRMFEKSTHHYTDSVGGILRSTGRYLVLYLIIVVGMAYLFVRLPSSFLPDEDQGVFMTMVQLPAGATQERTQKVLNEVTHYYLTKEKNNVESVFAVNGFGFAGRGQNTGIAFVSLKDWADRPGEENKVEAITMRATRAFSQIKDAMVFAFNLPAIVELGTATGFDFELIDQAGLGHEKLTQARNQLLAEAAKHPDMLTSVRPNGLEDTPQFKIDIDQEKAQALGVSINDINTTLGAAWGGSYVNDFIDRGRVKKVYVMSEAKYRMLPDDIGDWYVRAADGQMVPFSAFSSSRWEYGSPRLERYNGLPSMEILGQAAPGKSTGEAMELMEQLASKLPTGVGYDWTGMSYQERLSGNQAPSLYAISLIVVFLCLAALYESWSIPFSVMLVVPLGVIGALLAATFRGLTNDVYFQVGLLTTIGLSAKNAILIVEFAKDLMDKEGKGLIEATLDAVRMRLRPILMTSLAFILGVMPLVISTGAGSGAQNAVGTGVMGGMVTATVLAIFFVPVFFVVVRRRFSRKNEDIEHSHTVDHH

[2] = biological target: T1, Multidrug efflux pump subunit AcrB (Escherichia coli (strain K12)); assay: Inhibition of AcrB in wild-type drug-resistant Escherichia coli […] assessed as potentiation of tetraphenyl phosphonium chloride-induced antimicrobial activity by measuring tetraphenyl phosphonium chloride MIC at 128 ug/ml by checkerboard titration method (reference value: 1024 ug/ml)
[3] = biological target: T1, Multidrug efflux pump subunit AcrB (Escherichia coli (strain K12)); assay: Inhibition of AcrB in wild-type drug-resistant Escherichia coli […] assessed as potentiation of erythromycin-induced antimicrobial activity by measuring erythromycin MIC at 32 ug/ml by checkerboard titration method (reference value: 64 ug/ml)
Escherichia coli [4] = assay: Toxicity against wild-type drug-resistant Escherichia coli […] at 128 ug/ml; assay type: organism-based; details: in vivo
Summary of the method: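 MIC determination against wild-type resistant E. coli BW25113 and an isogenic acrB-deleted strain; highest concentration tested 128 mg/L.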

Escherichia coli [5] = assay: Disruption of Escherichia coli inner membrane integrity at 128 ug/ml after 10 mins by DiOC2(3) probe based fluorescence assay; assay type: ADME, organism-based; details: in vivo
Summary of the method: (§1)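 Bacterial suspensions pre-exposed to compound for 10 min, then DiOC2(3) added and fluorescence followed to plateau. Cells re-energized with 0.5% glucose; membrane potential (inside negative) read as fluorescence rise to plateau, then collapsed with the proton ionophore CCCP. Untreated cells run alongside.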

[6] = biological target: T1, Multidrug efflux pump subunit AcrB (Escherichia coli (strain K12)); assay: Inhibition of AcrB in wild-type drug-resistant Escherichia coli […] assessed as potentiation of erythromycin-induced antimicrobial activity by measuring erythromycin MIC at 8 ug/ml by checkerboard titration method (reference value: 64 ug/ml)
[7] = biological target: T1, Multidrug efflux pump subunit AcrB (Escherichia coli (strain K12)); assay: Inhibition of AcrB in wild-type drug-resistant Escherichia coli […] assessed as reduction in glucose-induced nile red efflux at 50 uM by fluorescence assay
Summary of the method: (§2)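 E. coli cells (wild-type resistant with active pump, acrB-deleted, or wild-type plus compound) preloaded with Nile Red before fluorescence recording. Efflux triggered at 100 s by adding 0.2% glucose. Fluorescence traces followed; experiments with different cell batches on three different days.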

HeLa = assay: Cytotoxicity against human HeLa cells after 48 hrs by MTT assay; assay type: cell-based
Summary of the method: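 MTT-based viability assay on human cervical cancer HeLa cells, 48 h exposure; IC50 derived.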

[8] = biological target: T1, Multidrug efflux pump subunit AcrB (Escherichia coli (strain K12)); assay: Inhibition of AcrB in wild-type drug-resistant Escherichia coli […] assessed as reduction in glucose-induced nile red efflux at 100 uM by fluorescence assay; summary of the method: as §2
[9] = biological target: T1, Multidrug efflux pump subunit AcrB (Escherichia coli (strain K12)); assay: Inhibition of AcrB in wild-type drug-resistant Escherichia coli […] assessed as reduction in glucose-induced nile red efflux at 100 to 200 uM by fluorescence assay; summary of the method: as §2
Escherichia coli [10] = assay: Disruption of Escherichia coli inner membrane integrity at 8 ug/ml after 10 mins by DiOC2(3) probe based fluorescence assay; assay type: ADME, organism-based; details: in vivo; summary of the method: as §1
Escherichia coli [11] = assay: Induction of Escherichia coli outer membrane permeabilization assessed as increase in nitrocefin hydrolysis at 8 ug/ml by spectroscopic method; assay type: organism-based
[12] = biological target: T1, Multidrug efflux pump subunit AcrB (Escherichia coli (strain K12)); assay: Inhibition of AcrB in wild-type drug-resistant Escherichia coli […] assessed as potentiation of levofloxacin-induced antimicrobial activity by fold reduction in levofloxacin MIC at 16 to 32 ug/ml by checkerboard titration method relative to levofloxacin alone
[13] = biological target: T1, Multidrug efflux pump subunit AcrB (Escherichia coli (strain K12)); assay: Inhibition of AcrB in wild-type drug-resistant Escherichia coli […] assessed as reduction in glucose-induced nile red efflux at 500 uM by fluorescence assay; summary of the method: as §2
[14] = biological target: T1, Multidrug efflux pump subunit AcrB (Escherichia coli (strain K12)); assay: Inhibition of AcrB in wild-type drug-resistant Escherichia coli […] assessed as reduction in glucose-induced nile red efflux at 200 uM by fluorescence assay; summary of the method: as §2
Escherichia coli [15] = assay: Induction of Escherichia coli outer membrane permeabilization assessed as increase in nitrocefin hydrolysis at 32 ug/ml by spectroscopic method; assay type: organism-based

Work on `CCCCCCN1C(=O)c2cc3cccc(OC)c3cc2C1=O` yielded an MIC [1] of 0.063 µg/mL, an MIC [2] of 128 µg/mL and an MIC [3] of 32 µg/mL. The Activity (Escherichia coli [4]) was “Non-Toxic”, the Activity (Escherichia coli [5]) was “Non-Toxic” and the MIC [6] was 64 µg/mL. The inhibition [7] was 100%.
For `CCc1ccccc1N1C(=O)c2cc3cccc(OC)c3cc2C1=O`, the MIC [1] was 0.063 µg/mL, the IC50 (HeLa) was over 64 µg/mL and the MIC [2] was 512 µg/mL. For the same compound, the MIC [3] was 64 µg/mL, the Activity (Escherichia coli [4]) was “Non-Toxic” and the Activity (Escherichia coli [5]) was “Non-Toxic”. For the same compound, the MIC [6] was 64 µg/mL and the inhibition [7] was “Active”.
`CCCCCN1C(=O)c2cc3cccc(OC)c3cc2C1=O` was tested, and the MIC [1] was 0.063 µg/mL, the IC50 (HeLa) was over 64 µg/mL and the MIC [2] was 512 µg/mL. The MIC [3] was 32 µg/mL, the Activity (Escherichia coli [4]) was “Non-Toxic” and the Activity (Escherichia coli [5]) was “Non-Toxic”. The inhibition [8] was “Active” and the MIC [6] was 64 µg/mL.
With `COc1cccc2cc3c(cc12)C(=O)N(C1CCCC1)C3=O` the MIC [1] was 0.063 µg/mL, the MIC [2] was 1020 µg/mL and the inhibition [9] was “inactive”. For the same compound, the MIC [3] was 32 µg/mL, the Activity (Escherichia coli [4]) was “Non-Toxic” and the Activity (Escherichia coli [5]) was “Non-Toxic”. The MIC [6] was 64 µg/mL.
`COc1ccc(CN2C(=O)c3cc4cccc(OC)c4cc3C2=O)cc1` was tested, and the MIC [1] was 0.063 µg/mL, the MIC [2] was 1020 µg/mL and the Activity (Escherichia coli [10]) was “Non-Toxic”. The MIC [3] was 32 µg/mL, the Activity (Escherichia coli [4]) was “Non-Toxic” and the inhibition [8] was “Active”. For the same compound, the MIC [6] was 64 µg/mL and the Activity (Escherichia coli [11]) was “Non-Toxic”.
For `COc1ccccc1CN1C(=O)c2cc3cccc(OC)c3cc2C1=O`, the MIC [1] was 0.016 µg/mL, the IC50 (HeLa) was over 64 µg/mL and the MIC [2] was 512 µg/mL. The MIC [3] was 64 µg/mL, the Activity (Escherichia coli [4]) was “Non-Toxic” and the Activity (Escherichia coli [5]) was “Non-Toxic”. The inhibition [8] was “Active”, the MIC [6] was 64 µg/mL and the fold change (FC) [12] was 16.
Work on `COc1cccc2cc3c(cc12)C(=O)N(C(C)C)C3=O` yielded an MIC [1] of 0.063 µg/mL, an MIC [2] of 512 µg/mL and an MIC [3] of 32 µg/mL. For the same compound, the Activity (Escherichia coli [4]) was “Non-Toxic”, the Activity (Escherichia coli [5]) was “Non-Toxic” and the inhibition [13] was 100%. The MIC [6] was 32 µg/mL and the inhibition [14] was “Active”.
With `COc1cccc2cc3c(cc12)C(=O)N(C)C3=O` the MIC [1] was 0.063 µg/mL, the MIC [2] was 1020 µg/mL and the MIC [3] was 64 µg/mL. The Activity (Escherichia coli [4]) was “Non-Toxic”, the Activity (Escherichia coli [5]) was “Non-Toxic” and the inhibition [13] was 100%. The MIC [6] was 64 µg/mL, the inhibition [14] was “Active” and the Activity (Escherichia coli [15]) was “Non-Toxic”.
With `COc1cccc2cc3c(cc12)C(=O)N(Cc1ccccc1)C3=O` the MIC [1] was 0.063 µg/mL, the MIC [2] was 512 µg/mL and the MIC [3] was 32 µg/mL. For the same compound, the Activity (Escherichia coli [4]) was “Non-Toxic”, the Activity (Escherichia coli [5]) was “Non-Toxic” and the inhibition [8] was “Active”. For the same compound, the MIC [6] was 32 µg/mL.
Work on `COc1cccc2cc3c(cc12)C(=O)N(c1ccccc1Cl)C3=O` yielded an MIC [1] of 0.063 µg/mL, an MIC [2] of 512 µg/mL and an MIC [3] of 64 µg/mL. The Activity (Escherichia coli [4]) was “Non-Toxic”, the Activity (Escherichia coli [5]) was “Non-Toxic” and the MIC [6] was 64 µg/mL. For the same compound, the inhibition [7] was “Active”.
